13 molecules from ChEMBL document CHEMBL4610036, “Discovery of small molecule antagonists of chemokine receptor CXCR6 that arrest tumor growth in SK-HEP-1 mouse xenografts as a model of hepatocellular carcinoma” (Bioorg Med Chem Lett, 2020) can be followed below.

pIC50: −log10 of the molar value. Active and inactive are the calls of the source. The calls are words filed in the database; no cut-off is given here.

In experiment [1] the target is T1, C-X-C chemokine receptor type 6 (Homo sapiens, UniProt O00574). The experiment can be described thus: Antagonist activity at Prolink-tagged human CXCR6 receptor assessed as inhibition of CXCL16-induced beta-arrestin recruitment by DiscoveRx cell based assay.
Target sequence in this assay (O00574 whole entry): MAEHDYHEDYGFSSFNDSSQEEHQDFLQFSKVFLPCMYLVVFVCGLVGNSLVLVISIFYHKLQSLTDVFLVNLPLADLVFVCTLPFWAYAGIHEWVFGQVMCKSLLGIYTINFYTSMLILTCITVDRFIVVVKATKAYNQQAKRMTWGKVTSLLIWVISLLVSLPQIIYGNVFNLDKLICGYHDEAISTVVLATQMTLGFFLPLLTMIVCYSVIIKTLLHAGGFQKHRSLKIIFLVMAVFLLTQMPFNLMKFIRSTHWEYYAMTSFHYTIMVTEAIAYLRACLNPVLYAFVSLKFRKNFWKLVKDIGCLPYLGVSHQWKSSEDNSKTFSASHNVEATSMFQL
The target in experiment [2] is T1, C-X-C chemokine receptor type 6. Briefly: Antagonist activity at Prolink-tagged human CXCR6 receptor assessed as inhibition of CXCL16-induced beta-arrestin recruitment by DiscoveRx cell based assay relative to control. Further details: concentration or dose not given beside the values. The method, boiled down:
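CXCR6 β-arrestin cells in assay media without G418/hygromycin, 800 cells/well, grown overnight at 37 °C; compounds added acoustically (DMSO ≤0.3%), then 20 nM CXCL16 (final) for 90 min at 37 °C. PathHunter luminescence read. Normalized between CXCL16-alone and no-ligand wells; four-parameter fit with Hill slope fixed at 1; at least two runs on different days, averaged pIC50 ± SD.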
Target sequence in this assay (O00574 whole entry, looked up): as the sequence (O00574 whole entry) above

The target is the same in experiment [3]. Briefly: Antagonist activity at Prolink-tagged human CXCR6 receptor assessed as inhibition of forskolin-induced cAMP accumulation by DiscoveRx cell based assay. The class given is functional. In outline:
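Lance Ultra TR-FRET cAMP assay in CXCR6 β-arrestin cells, 500 cells/well in OptiMEM/2% FBS, grown overnight. Compound added, then forskolin (2.5 mM stock) in HBSS/HEPES/BSA/RO-20-1724 with or without 20 nM CXCL16, 30 min at room temperature. Eu-cAMP tracer and ULight anti-cAMP antibody added, read after 30 min. Curve fit with Hill slope 1; ≥2 independent runs.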
Target sequence in this assay (O00574 whole entry): as above

For experiment [4] the target is unchanged. Briefly: Antagonist activity at Prolink-tagged human CXCR6 receptor assessed as inhibition of forskolin-induced cAMP accumulation by DiscoveRx cell based assay relative to control. It counts as functional. Further details: concentration or dose not given beside the values. In outline:
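CXCR6 β-arrestin cells in OptiMEM with 2% FBS, 500 cells/well, grown overnight; compounds added, then forskolin with 20 nM CXCL16 (stock concentrations) in HBSS/HEPES/BSA with RO-20-1724, 30 min at room temperature. cAMP read by LANCE Ultra TR-FRET after a further 30 min. Hill slope fixed at 1; at least two runs on different days, averaged pIC50 ± SD.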
Target sequence in this assay (O00574 whole entry, looked up): as the sequence (O00574 whole entry) above

Experiment [5] shares this target. Briefly: Inhibition of CXCR6-mediated cell invasion in human SKHEP1 cells after 72 hrs by transwell assay. It counts as cell-based. Particulars: SK-HEP1. In outline: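 SK-HEP-1 cells, 100k/well in 0.2% FBS, seeded in upper chamber of a chemotaxis plate coated with matrigel (250 μg/ml). CXCL16 (0.6 μg/ml) in lower chamber; compound in both chambers. Kept at 37 °C, 5% CO2 and imaged hourly in IncuCyte. Migration quantified as confluence from phase-contrast images.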
Target sequence in this assay (O00574 whole entry, looked up): as the sequence (O00574 whole entry) above

Experiment [6] has as its target T2, C-C chemokine receptor type 6 (Homo sapiens, UniProt P51684).
T2 sequence (P51684 whole entry): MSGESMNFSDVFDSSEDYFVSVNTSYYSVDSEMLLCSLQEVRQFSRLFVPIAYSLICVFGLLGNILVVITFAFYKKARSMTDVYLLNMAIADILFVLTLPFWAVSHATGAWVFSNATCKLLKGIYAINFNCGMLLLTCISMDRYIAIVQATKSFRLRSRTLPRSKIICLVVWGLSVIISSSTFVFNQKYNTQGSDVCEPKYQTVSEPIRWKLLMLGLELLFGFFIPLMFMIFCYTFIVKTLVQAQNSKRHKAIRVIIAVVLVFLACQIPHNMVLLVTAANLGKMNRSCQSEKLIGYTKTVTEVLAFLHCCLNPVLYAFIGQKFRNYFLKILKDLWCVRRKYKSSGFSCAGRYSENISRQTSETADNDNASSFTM
The experiment can be described thus: Antagonist activity at human CCR6.

The target in experiment [7] is T3, C-X-C chemokine receptor type 5 (Homo sapiens, UniProt P32302).
T3 sequence (P32302 whole entry): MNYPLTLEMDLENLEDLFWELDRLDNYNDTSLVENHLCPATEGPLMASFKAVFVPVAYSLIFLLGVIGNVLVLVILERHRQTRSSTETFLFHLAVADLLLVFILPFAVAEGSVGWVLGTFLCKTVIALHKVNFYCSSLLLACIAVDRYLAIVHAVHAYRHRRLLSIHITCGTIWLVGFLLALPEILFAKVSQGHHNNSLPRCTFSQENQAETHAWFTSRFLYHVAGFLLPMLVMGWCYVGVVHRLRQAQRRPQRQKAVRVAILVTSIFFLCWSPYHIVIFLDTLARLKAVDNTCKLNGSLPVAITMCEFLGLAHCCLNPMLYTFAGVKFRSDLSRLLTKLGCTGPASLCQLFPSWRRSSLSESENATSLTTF
Briefly: Antagonist activity at human CXCR5.

Experiment [8] concerns the target C-X-C chemokine receptor type 4 (Homo sapiens, UniProt P61073). Briefly: Antagonist activity at human CXCR4.
Experiment [9] addresses T4, C-X-C chemokine receptor type 6 (Mus musculus, UniProt Q9EQ16).
T4 sequence (Q9EQ16 whole entry): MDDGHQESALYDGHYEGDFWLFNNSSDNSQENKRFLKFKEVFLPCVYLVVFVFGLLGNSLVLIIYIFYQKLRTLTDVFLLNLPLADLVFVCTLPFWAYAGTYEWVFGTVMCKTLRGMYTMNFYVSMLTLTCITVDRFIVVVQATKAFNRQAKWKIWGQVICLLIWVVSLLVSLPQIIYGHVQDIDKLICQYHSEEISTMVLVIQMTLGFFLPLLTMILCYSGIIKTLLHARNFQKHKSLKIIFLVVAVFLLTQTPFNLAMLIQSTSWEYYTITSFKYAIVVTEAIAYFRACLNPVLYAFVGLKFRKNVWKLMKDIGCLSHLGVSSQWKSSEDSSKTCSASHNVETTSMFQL
Briefly: Antagonist activity at mouse CXCR6 by DiscoveRx cell based beta-arrestin assay.

Chain of C-X-C chemokine receptor type 4 (P61073 whole entry): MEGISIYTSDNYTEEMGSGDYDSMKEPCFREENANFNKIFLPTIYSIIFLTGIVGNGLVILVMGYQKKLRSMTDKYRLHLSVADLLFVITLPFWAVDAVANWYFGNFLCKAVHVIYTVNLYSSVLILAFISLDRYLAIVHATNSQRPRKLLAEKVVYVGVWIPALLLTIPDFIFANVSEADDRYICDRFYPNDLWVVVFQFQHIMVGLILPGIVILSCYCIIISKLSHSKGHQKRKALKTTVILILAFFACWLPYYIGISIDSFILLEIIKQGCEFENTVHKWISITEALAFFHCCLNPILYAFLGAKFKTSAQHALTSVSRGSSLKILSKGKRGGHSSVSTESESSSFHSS

Consider `COc1cc(C(=O)N[C@@H]2C[C@H]3CCC[C@@H](C2)N3Cc2nc3c(Cl)cccc3s2)cc(OC)c1OC`, for which the pIC50 was 6.89 in experiment [1] and 6.05 in [3]. Besides, the inhibition in experiment [2] (concentration not given here) came to 103%; in experiment [4] (concentration not given here), 95%. Besides, the inhibition entry in [5] is “Active”.
On to `O=C(CN1[C@@H]2CCC[C@H]1C[C@H](NC(=O)c1ccccc1)C2)Nc1ccccc1`, for which the negative logarithm of the IC50 (pIC50) in [1] was below 4.40; in experiment [3], below 4.10. In addition, the inhibition entry in [2], in [4] and in experiment [5] was “inactive” throughout.
With `COc1cc(C(=O)N[C@@H]2C[C@H]3CCC[C@@H](C2)N3CC(=O)Nc2ccccc2Cl)cc(OC)c1OC`, the pIC50 was 6.85 in [1]; 5.85 in experiment [3]; below 4.10 in experiment [6]; below 4.10 in experiment [7]; below 4.10 in experiment [8]; 4.74 in experiment [9]. Moreover, the inhibition came out at 100% in experiment [2] (concentration not given here) and 102% in experiment [4] (concentration not given here).
As for `COc1cc(C(=O)N[C@@H]2C[C@H]3CCC[C@@H](C2)N3CC(=O)Nc2ccccc2C)cc(OC)c1OC`, the pIC50 in experiment [1] was 6.10; in [3], 5.03. Also, the inhibition stood at 104% in experiment [2] (concentration not given here) and 101% in experiment [4] (concentration not given here).
Take `COc1cc(C(=O)N[C@@H]2C[C@H]3CCC[C@@H](C2)N3CC(=O)Nc2cc(Cl)cc(Cl)c2)cc(OC)c1OC`: the pIC50 in experiment [1] was 6.51; in [3] it was 5.89. The inhibition stood at 104% in experiment [2] (concentration not given here) and 96% in [4] (concentration not given here).
For `COc1cc(C(=O)N[C@@H]2C[C@H]3CCC[C@@H](C2)N3CC(=O)Nc2cc(C)ccc2C)cc(OC)c1OC`, the results for the pIC50 in experiment [1] and in experiment [3] were 6.21 and 4.78, respectively. The values for the inhibition in experiment [2] (concentration not given here) and in experiment [4] (concentration not given here) were 105% and 108%, respectively.
With `COc1cc(C(=O)N[C@@H]2C[C@H]3CCC[C@@H](C2)N3Cc2nc3ccccc3[nH]2)cc(OC)c1OC`, the values for the negative logarithm of the IC50 (pIC50) in experiment [1] and in [3] were 4.98 and below 4.40, respectively. Moreover, in experiment [2] (concentration not given here), the inhibition was determined as 84%. The inhibition entry in experiment [4] is “inactive”.
For `COc1ccc(C(=O)N[C@@H]2C[C@H]3CCC[C@@H](C2)N3CC(=O)Nc2ccc(Cl)cc2)cc1OC`, the pIC50 in [1] and in experiment [3] was below 4.40 each time. In addition, the inhibition result in [2] and in [4] was “inactive” each time.
In the case of `COc1cc(C(=O)N[C@@H]2C[C@H]3CCC[C@@H](C2)N3Cc2nc3ccc(Cl)cc3s2)cc(OC)c1OC`, the negative-log IC50 (pIC50) is 6.57 in [1] and 4.85 in experiment [3]. The inhibition in experiment [2] (concentration not given here) was determined as 103%; in experiment [4] (concentration not given here) it was 83%.
`COc1cc(C(=O)N[C@@H]2C[C@H]3CCC[C@@H](C2)N3CCc2nc3ccccc3s2)cc(OC)c1OC`: the pIC50 in experiment [1] and in [3] was below 4.30 each time. The inhibition result in experiment [2] and in experiment [4] was “inactive” in each case.
Regarding `COc1cccc(C(=O)N[C@@H]2C[C@H]3CCC[C@@H](C2)N3CC(=O)Nc2ccc(Cl)cc2)c1`, the values for the pIC50 in experiment [1] and in experiment [3] were below 4.40 and 4.84, respectively. The inhibition entry in [2] was “inactive”. Further, the inhibition in experiment [4] (concentration not given here) came to 87%.
On to `COc1cc(C(=O)N[C@@H]2C[C@H]3CCC[C@@H](C2)N3CC(=O)Nc2ccc(F)cc2)cc(OC)c1OC`, for which the values for the negative logarithm of the IC50 (pIC50) in [1] and in experiment [3] were 5.24 and 4.51, respectively. The values for the inhibition in [2] (concentration not given here) and in [4] (concentration not given here) were 100% and 90%, respectively.
On to `COc1cc(C(=O)N[C@@H]2C[C@H]3CCC[C@@H](C2)N3Cc2nc3cc(Cl)ccc3s2)cc(OC)c1OC`, for which the values for the pIC50 in [1] and in [3] were 6.77 and 5.49, respectively. Also, the results for the inhibition in experiment [2] (concentration not given here) and in experiment [4] (concentration not given here) were 100% and 90%, respectively.
